Laboratory results: ChEMBL document CHEMBL1133591, “Potent derivatives of glucagon-like peptide-1 with pharmacokinetic properties suitable for once daily administration” (J Med Chem, 2000)
Numbered stars: 1 amine (or outer) side, 2 acyl side, 3 side chain; on linkers, the order of the positions; unused ones are H or OH. Square brackets hold non-standard residues; d marks the D form. Side chains are listed from the residue outwards. Peptide text beside a SMILES is read from it. * marks the point of attachment. ξ: configuration not given here. Desaminohistidyl = O=C(CCc1c[nH]cn1)*; X2 = CCCCCCCCCCCCCC(CCCCC(=O)*)C(=O)O; ξγGlu = O=C(O)C(CCC(=O)[*:2])N[*:1]; Stearoyl = CCCCCCCCCCCCCCCCCC(=O)*; Palmitoyl = CCCCCCCCCCCCCCCC(=O)*; Octanoyl = CCCCCCCC(=O)*; ξK = NCCCCC(N)C(=O)O

Biological target: Glucagon-like peptide 1 receptor (Homo sapiens, UniProt P43220)
Sequence (P43220 whole entry): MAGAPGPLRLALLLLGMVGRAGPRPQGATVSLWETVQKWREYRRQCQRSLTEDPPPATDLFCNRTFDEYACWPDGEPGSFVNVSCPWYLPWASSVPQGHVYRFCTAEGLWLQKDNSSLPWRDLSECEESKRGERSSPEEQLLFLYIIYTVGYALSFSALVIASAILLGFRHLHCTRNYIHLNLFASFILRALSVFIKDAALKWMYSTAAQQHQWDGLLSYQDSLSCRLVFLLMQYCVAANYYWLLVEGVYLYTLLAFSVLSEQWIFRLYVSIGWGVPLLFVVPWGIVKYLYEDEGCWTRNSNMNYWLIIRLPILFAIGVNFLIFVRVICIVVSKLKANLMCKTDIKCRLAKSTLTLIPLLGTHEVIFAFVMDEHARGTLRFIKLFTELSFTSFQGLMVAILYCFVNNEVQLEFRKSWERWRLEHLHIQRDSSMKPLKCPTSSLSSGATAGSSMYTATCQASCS
Assay: Potency measured using recombinant human GLP-1 receptor expressed in Baby Hamster Kidney (BHK)cells
Format: cell-based
Details: not given

SMILES	EC50 [nM]
CCCCCCCCCCCCCCCC(=O)NC(CCC(=O)NCCCC[C@H](NC(=O)[C@@H](NC(=O)[C@H](CC(C)C)NC(=O)[C@H](Cc1c[nH]c2ccccc12)NC(=O)[C@H](C)NC(=O)[C@@H](NC(=O)[C@H](Cc1ccccc1)NC(=O)[C@H](CCC(=O)O)NC(=O)[C@H](CCCN=C(N)N)NC(=O)[C@H](C)NC(=O)[C@H](C)NC(=O)[C@H](CCC(N)=O)NC(=O)CNC(=O)[C@H](CCC(=O)O)NC(=O)[C@H](CC(C)C)NC(=O)[C@H](Cc1ccc(O)cc1)NC(=O)[C@H](CO)NC(=O)[C@H](CO)NC(=O)[C@@H](NC(=O)[C@H](CC(=O)O)NC(=O)[C@H](CO)NC(=O)[C@@H](NC(=O)[C@H](Cc1ccccc1)NC(=O)[C@@H](NC(=O)CNC(=O)[C@H](CCC(=O)O)NC(=O)[C@H](C)NC(=O)CCc1c[nH]cn1)[C@@H](C)O)[C@@H](C)O)C(C)C)[C@@H](C)CC)C(C)C)C(=O)NCC(=O)N[C@@H](CCCN=C(N)N)C(=O)NCC(=O)O)C(=O)O (some centres undefined) (Desaminohistidyl-AEGTFTSDVSSYLEGQAAREFIAWLVK([ξγGlu-Palmitoyl])GRG-OH)	2.36
CCCCCCCCCCCCCCCC(=O)NC(CCC(=O)NCCCC[C@H](NC(=O)[C@H](CO)NC(=O)[C@@H](NC(=O)[C@H](CC(=O)O)NC(=O)[C@H](CO)NC(=O)[C@@H](NC(=O)[C@H](Cc1ccccc1)NC(=O)[C@@H](NC(=O)CNC(=O)[C@H](CCC(=O)O)NC(=O)[C@H](C)NC(=O)[C@@H](N)Cc1c[nH]cn1)[C@@H](C)O)[C@@H](C)O)C(C)C)C(=O)N[C@@H](Cc1ccc(O)cc1)C(=O)N[C@@H](CC(C)C)C(=O)N[C@@H](CCC(=O)O)C(=O)NCC(=O)N[C@@H](CCC(N)=O)C(=O)N[C@@H](C)C(=O)N[C@@H](C)C(=O)N[C@@H](CCCN=C(N)N)C(=O)N[C@@H](CCC(=O)O)C(=O)N[C@@H](Cc1ccccc1)C(=O)N[C@H](C(=O)N[C@@H](C)C(=O)N[C@@H](Cc1c[nH]c2ccccc12)C(=O)N[C@@H](CC(C)C)C(=O)N[C@H](C(=O)N[C@@H](CCCN=C(N)N)C(=O)NCC(=O)N[C@@H](CCCN=C(N)N)C(=O)NCC(=O)O)C(C)C)[C@@H](C)CC)C(=O)O (some centres undefined) (H-HAEGTFTSDVSK([ξγGlu-Palmitoyl])YLEGQAAREFIAWLVRGRG-OH)	0.0352
CCCCCCCCCCCCCCCCCC(=O)NC(CCC(=O)NCCCCC(NC(=O)[C@H](CCC(=O)O)NC(=O)[C@H](CCCN=C(N)N)NC(=O)CNC(=O)[C@H](CCCN=C(N)N)NC(=O)[C@@H](NC(=O)[C@H](CC(C)C)NC(=O)[C@H](Cc1c[nH]c2ccccc12)NC(=O)[C@H](C)NC(=O)[C@@H](NC(=O)[C@H](Cc1ccccc1)NC(=O)[C@H](CCC(=O)O)NC(=O)[C@H](CCCN=C(N)N)NC(=O)[C@H](C)NC(=O)[C@H](C)NC(=O)[C@H](CCC(N)=O)NC(=O)CNC(=O)[C@H](CCC(=O)O)NC(=O)[C@H](CC(C)C)NC(=O)[C@H](Cc1ccc(O)cc1)NC(=O)[C@H](CO)NC(=O)[C@H](CO)NC(=O)[C@@H](NC(=O)[C@H](CC(=O)O)NC(=O)[C@H](CO)NC(=O)[C@@H](NC(=O)[C@H](Cc1ccccc1)NC(=O)[C@@H](NC(=O)CNC(=O)[C@H](CCC(=O)O)NC(=O)CNC(=O)[C@@H](N)Cc1c[nH]cn1)[C@@H](C)O)[C@@H](C)O)C(C)C)[C@@H](C)CC)C(C)C)C(=O)O)C(=O)O (some centres undefined) (H-HGEGTFTSDVSSYLEGQAAREFIAWLVRGRE[ξK]([ξγGlu-Stearoyl])-OH)	0.213
CCCCCCCCCCCCCCCC(=O)NC(CCC(=O)NCCCCC(NC(=O)CNC(=O)[C@H](CCCN=C(N)N)NC(=O)CNC(=O)[C@H](CCCN=C(N)N)NC(=O)[C@@H](NC(=O)[C@H](CC(C)C)NC(=O)[C@H](Cc1c[nH]c2ccccc12)NC(=O)[C@H](C)NC(=O)[C@@H](NC(=O)[C@H](Cc1ccccc1)NC(=O)[C@H](CCC(=O)O)NC(=O)[C@H](CCCN=C(N)N)NC(=O)[C@H](C)NC(=O)[C@H](C)NC(=O)[C@H](CCC(N)=O)NC(=O)CNC(=O)[C@H](CCC(=O)O)NC(=O)[C@H](CC(C)C)NC(=O)[C@H](Cc1ccc(O)cc1)NC(=O)[C@H](CO)NC(=O)[C@H](CO)NC(=O)[C@@H](NC(=O)[C@H](CC(=O)O)NC(=O)[C@H](CO)NC(=O)[C@@H](NC(=O)[C@H](Cc1ccccc1)NC(=O)[C@@H](NC(=O)CNC(=O)[C@H](CCC(=O)O)NC(=O)CNC(=O)[C@@H](N)Cc1c[nH]cn1)[C@@H](C)O)[C@@H](C)O)C(C)C)[C@@H](C)CC)C(C)C)C(=O)O)C(=O)O (some centres undefined) (H-HGEGTFTSDVSSYLEGQAAREFIAWLVRGRG[ξK]([ξγGlu-Palmitoyl])-OH)	0.328

The remaining lines, values ahead:

EC50 [nM]	SMILES
0.169	CCCCCCCC(=O)NC(CCC(=O)NCCCC[C@H](NC(=O)[C@@H](NC(=O)[C@H](CC(C)C)NC(=O)[C@H](Cc1c[nH]c2ccccc12)NC(=O)[C@H](C)NC(=O)[C@@H](NC(=O)[C@H](Cc1ccccc1)NC(=O)[C@H](CCC(=O)O)NC(=O)[C@H](CCCN=C(N)N)NC(=O)[C@H](C)NC(=O)[C@H](C)NC(=O)[C@H](CCC(N)=O)NC(=O)CNC(=O)[C@H](CCC(=O)O)NC(=O)[C@H](CC(C)C)NC(=O)[C@H](Cc1ccc(O)cc1)NC(=O)[C@H](CO)NC(=O)[C@H](CO)NC(=O)[C@@H](NC(=O)[C@H](CC(=O)O)NC(=O)[C@H](CO)NC(=O)[C@@H](NC(=O)[C@H](Cc1ccccc1)NC(=O)[C@@H](NC(=O)CNC(=O)[C@H](CCC(=O)O)NC(=O)[C@H](C)NC(=O)CCc1c[nH]cn1)[C@@H](C)O)[C@@H](C)O)C(C)C)[C@@H](C)CC)C(C)C)C(=O)NCC(=O)N[C@@H](CCCN=C(N)N)C(=O)NCC(=O)O)C(=O)O (some centres undefined) (Desaminohistidyl-AEGTFTSDVSSYLEGQAAREFIAWLVK([ξγGlu-Octanoyl])GRG-OH)
0.21	CCCCCCCCCCCCCC(CCCCC(=O)NCCCC[C@H](NC(=O)CNC(=O)[C@H](CCCN=C(N)N)NC(=O)[C@@H](NC(=O)[C@H](CC(C)C)NC(=O)[C@H](Cc1c[nH]c2ccccc12)NC(=O)[C@H](C)NC(=O)[C@@H](NC(=O)[C@H](Cc1ccccc1)NC(=O)[C@H](CCC(=O)O)NC(=O)[C@H](CCCN=C(N)N)NC(=O)[C@H](C)NC(=O)[C@H](C)NC(=O)[C@H](CCC(N)=O)NC(=O)CNC(=O)[C@H](CCC(=O)O)NC(=O)[C@H](CC(C)C)NC(=O)[C@H](Cc1ccc(O)cc1)NC(=O)[C@H](CO)NC(=O)[C@H](CO)NC(=O)[C@@H](NC(=O)[C@H](CC(=O)O)NC(=O)[C@H](CO)NC(=O)[C@@H](NC(=O)[C@H](Cc1ccccc1)NC(=O)[C@@H](NC(=O)CNC(=O)[C@H](CCC(=O)O)NC(=O)[C@H](C)NC(=O)[C@@H](N)Cc1c[nH]cn1)[C@@H](C)O)[C@@H](C)O)C(C)C)[C@@H](C)CC)C(C)C)C(=O)NCC(=O)O)C(=O)O (some centres undefined) (H-HAEGTFTSDVSSYLEGQAAREFIAWLVRGK(X2)G-OH)
0.116	CCCCCCCCCCCCCCCCCC(=O)NC(CCC(=O)NCCCC[C@H](NC(=O)CNC(=O)[C@H](CCCN=C(N)N)NC(=O)[C@@H](NC(=O)[C@H](CC(C)C)NC(=O)[C@H](Cc1c[nH]c2ccccc12)NC(=O)[C@H](C)NC(=O)[C@@H](NC(=O)[C@H](Cc1ccccc1)NC(=O)[C@H](CCC(=O)O)NC(=O)[C@H](CCCN=C(N)N)NC(=O)[C@H](C)NC(=O)[C@H](C)NC(=O)[C@H](CCC(N)=O)NC(=O)CNC(=O)[C@H](CCC(=O)O)NC(=O)[C@H](CC(C)C)NC(=O)[C@H](Cc1ccc(O)cc1)NC(=O)[C@H](CO)NC(=O)[C@H](CO)NC(=O)[C@@H](NC(=O)[C@H](CC(=O)O)NC(=O)[C@H](CO)NC(=O)[C@@H](NC(=O)[C@H](Cc1ccccc1)NC(=O)[C@@H](NC(=O)CNC(=O)[C@H](CCC(=O)O)NC(=O)[C@H](C)NC(=O)[C@@H](N)Cc1c[nH]cn1)[C@@H](C)O)[C@@H](C)O)C(C)C)[C@@H](C)CC)C(C)C)C(=O)NCC(=O)O)C(=O)O (some centres undefined) (H-HAEGTFTSDVSSYLEGQAAREFIAWLVRGK([ξγGlu-Stearoyl])G-OH)
0.0363	CCCCCCCCCCCCCCCC(=O)NC(CCC(=O)NCCCC[C@H](NC(=O)[C@H](CCCN=C(N)N)NC(=O)[C@H](C)NC(=O)[C@H](C)NC(=O)[C@H](CCC(N)=O)NC(=O)CNC(=O)[C@H](CCC(=O)O)NC(=O)[C@H](CC(C)C)NC(=O)[C@H](Cc1ccc(O)cc1)NC(=O)[C@H](CO)NC(=O)[C@H](CO)NC(=O)[C@@H](NC(=O)[C@H](CC(=O)O)NC(=O)[C@H](CO)NC(=O)[C@@H](NC(=O)[C@H](Cc1ccccc1)NC(=O)[C@@H](NC(=O)CNC(=O)[C@H](CCC(=O)O)NC(=O)[C@H](C)NC(=O)[C@@H](N)Cc1c[nH]cn1)[C@@H](C)O)[C@@H](C)O)C(C)C)C(=O)N[C@@H](Cc1ccccc1)C(=O)N[C@H](C(=O)N[C@@H](C)C(=O)N[C@@H](Cc1c[nH]c2ccccc12)C(=O)N[C@@H](CC(C)C)C(=O)N[C@H](C(=O)N[C@@H](CCCN=C(N)N)C(=O)NCC(=O)N[C@@H](CCCN=C(N)N)C(=O)NCC(=O)O)C(C)C)[C@@H](C)CC)C(=O)O (some centres undefined) (H-HAEGTFTSDVSSYLEGQAARK([ξγGlu-Palmitoyl])FIAWLVRGRG-OH)

Test system: not listed separately
Assay: Plasma half life was determined in pigs
Format: ADME, organism-based, Sus scrofa
Details: pig
Method in brief: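 Landrace × Duroc × Yorkshire pigs, 25–50 kg, two per compound; single sc dose, 0.5 nmol/kg for analogues, 15 nmol/kg for GLP-1. Jugular catheter blood at 0–72 h, extra early samples for GLP-1; EDTA/aprotinin/bacitracin-stabilized plasma. Unextracted plasma assayed by N-terminal-specific GLP-1 radioimmunoassay against spiked pig-plasma calibrators; half-life calculated per pig, reported as mean ± SD.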

half-life [min]	SMILES
1860	CCCCCCCCCCCCCCCC(=O)NCCCC(=O)NCCCC[C@H](NC(=O)[C@H](C)NC(=O)[C@H](C)NC(=O)[C@H](CCC(N)=O)NC(=O)CNC(=O)[C@H](CCC(=O)O)NC(=O)[C@H](CC(C)C)NC(=O)[C@H](Cc1ccc(O)cc1)NC(=O)[C@H](CO)NC(=O)[C@H](CO)NC(=O)[C@@H](NC(=O)[C@H](CC(=O)O)NC(=O)[C@H](CO)NC(=O)[C@@H](NC(=O)[C@H](Cc1ccccc1)NC(=O)[C@@H](NC(=O)CNC(=O)[C@H](CCC(=O)O)NC(=O)[C@H](C)NC(=O)[C@@H](N)Cc1c[nH]cn1)[C@@H](C)O)[C@@H](C)O)C(C)C)C(=O)N[C@@H](CCC(=O)O)C(=O)N[C@@H](Cc1ccccc1)C(=O)N[C@H](C(=O)N[C@@H](C)C(=O)N[C@@H](Cc1c[nH]c2ccccc12)C(=O)N[C@@H](CC(C)C)C(=O)N[C@H](C(=O)N[C@@H](CCCN=C(N)N)C(=O)NCC(=O)N[C@@H](CCCN=C(N)N)C(=O)NCC(=O)O)C(C)C)[C@@H](C)CC
